Results as given in ChEMBL document CHEMBL1131063 (J Med Chem, 1998).

Key:
[1] = target: T1, Phospholipase A2 (Apis mellifera) (UniProt P00630); test: Inhibitory activity against bee secretory Phospholipase A2 enzyme at 10 uM
T1 sequence (whole entry): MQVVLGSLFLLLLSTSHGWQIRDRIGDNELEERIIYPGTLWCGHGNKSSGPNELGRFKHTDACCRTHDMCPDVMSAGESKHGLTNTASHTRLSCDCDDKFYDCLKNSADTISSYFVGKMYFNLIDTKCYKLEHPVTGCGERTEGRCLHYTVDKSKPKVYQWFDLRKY

[2] = tested on: Phospholipase A2 (Naja naja); test: Inhibitory activity against naja naja secretory Phospholipase A2 at 10 uM; details: snake
[3] = target: Phospholipase A2, major isoenzyme (Sus scrofa) (UniProt P00592); test: Inhibitory activity against Porcine pancreatic secretory Phospholipase A2 at 10 uM
Chain of Phospholipase A2, major isoenzyme (Sus scrofa) (P00592 23-146 limits assumed): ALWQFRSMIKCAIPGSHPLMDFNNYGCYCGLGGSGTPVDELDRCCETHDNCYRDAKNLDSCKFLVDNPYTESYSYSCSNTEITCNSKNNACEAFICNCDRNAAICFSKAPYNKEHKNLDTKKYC
Procedure, shortened: (§1)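 Enzyme diluted in 100 mM Tris-HCl, 1 mM CaCl2, pH 7.5; preincubated 5 min at 37 °C with test compound or vehicle, then 15 min with autoclaved oleate-labeled membranes as substrate. Stopped with ice-cold BSA in saline (final 0.07% w/v), centrifuged 2500g 10 min at 4 °C. Supernatant radioactivity counted by liquid scintillation; percent inhibition at 10 μM, means ± SEM, n = 6.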

[4] = target: T2, Phospholipase A2, membrane associated (Homo sapiens) (UniProt P14555); test: Inhibitory activity against human synovial Phospholipase at 10 uM; procedure, shortened: as §1
T2 sequence (whole entry): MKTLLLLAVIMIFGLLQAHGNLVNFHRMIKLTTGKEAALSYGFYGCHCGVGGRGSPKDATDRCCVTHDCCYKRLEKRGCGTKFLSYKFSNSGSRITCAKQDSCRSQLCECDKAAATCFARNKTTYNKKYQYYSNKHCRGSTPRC

[5] = target: T1, Phospholipase A2 (Apis mellifera); test: Inhibitory activity against bee secretory Phospholipase A2 enzyme when pre-incubated with Hydroxylamine for 15 minutes
Procedure, shortened: (§2)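 Bee venom PLA2 was incubated at 41 °C with the test compound or methanol (control) in 100 mM Tris-HCl, 1 mM CaCl2, pH 7.5, for varied preincubation times. It was then diluted 2-fold with Tris buffer or with hydroxylamine (final 50 mM, pH 7.5) and held 2 h at 41 °C. PLA2 activity was then assayed. Final compound concentrations were 5–50 μM. n = 6.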

[6] = target: T1, Phospholipase A2 (Apis mellifera); test: Inhibitory activity against bee secretory Phospholipase A2 enzyme when pre-incubated for 5 minutes; procedure, shortened: as §2
[7] = target: T1, Phospholipase A2 (Apis mellifera); test: Inhibitory activity against bee secretory Phospholipase A2 enzyme when pre-incubated with Tris buffer for 5 minutes; procedure, shortened: as §2
[8] = target: T1, Phospholipase A2 (Apis mellifera); test: Inhibitory activity against bee secretory Phospholipase A2 enzyme when pre-incubated with Tris buffer for 15 minutes; procedure, shortened: as §2
[9] = target: T1, Phospholipase A2 (Apis mellifera); test: Inhibitory activity against bee secretory Phospholipase A2 enzyme when pre-incubated with Hydroxylamine for 5 minutes; procedure, shortened: as §2
[10] = target: T1, Phospholipase A2 (Apis mellifera); test: Inhibitory activity against bee secretory Phospholipase A2 enzyme when pre-incubated with Tris buffer for 60 minutes; procedure, shortened: as §2
[11] = target: T1, Phospholipase A2 (Apis mellifera); test: Inhibitory activity against bee secretory Phospholipase A2 enzyme when pre-incubated for 60 minutes; procedure, shortened: as §2
[12] = target: T1, Phospholipase A2 (Apis mellifera); test: Inhibitory activity against bee secretory Phospholipase A2 enzyme when pre-incubated with Hydroxylamine for 60 minutes; procedure, shortened: as §2
[13] = target: T1, Phospholipase A2 (Apis mellifera); test: Inhibitory activity against bee secretory Phospholipase A2 enzyme when pre-incubated for 15 minutes; procedure, shortened: as §2
[14] = target: T3, Phospholipase A2, membrane associated (Homo sapiens, UniProt P14555); test: Inhibitory activity against human synovial recombinant Phospholipase enzyme
T3 sequence (P14555 whole entry): T2 sequence (whole entry)

Phospholipase A2 = target: T4, Phospholipase A2 (Apis mellifera, UniProt P00630); test: Inhibitory activity against bee secretory Phospholipase A2 enzyme
T4 sequence (P00630 whole entry): T1 sequence (whole entry)

Mus musculus [15] = test: Inhibitory activity against carrageenan induced paw edema at a oral dose of 10 mg/kg in mouse 5 hours after carrageenan administration; assay type: functional
Procedure, shortened: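 Female Swiss mice (20–25 g) were fasted 12 h and dosed orally in ethanol/Tween 80/water (5:5:90), n = 6 per group. One hour later, 0.05 mL of 3% carrageenan was injected subplantar into the right hind paw. Edema was injected minus contralateral paw volume by plethysmometer, expressed as % inhibition versus control. ANOVA with Dunnett's test.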

Mus musculus [16] = test: Inhibitory activity against carrageenan induced paw edema at a oral dose of 10 mg/kg in mouse 3 hours after carrageenan administration; assay type: functional
Procedure, shortened: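 Female Swiss mice (20–25 g), fasted 12 h with water available, in groups of six, dosed orally (0.5 mL) in ethanol/Tween 80/water 5:5:90 1 h before subplantar injection of 0.05 mL 3% w/v carrageenan into right hind paw. Paw volumes read by plethysmometer; edema = injected minus contralateral volume; percent inhibition vs vehicle controls; ANOVA with Dunnett's test.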

[17] = target: T1, Phospholipase A2 (Apis mellifera); test: Inhibitory activity against secretory PLA2 enzyme (Bee venom) when pre-incubated with Hydroxylamine for 15 minutes; procedure, shortened: as §2
[18] = target: T1, Phospholipase A2 (Apis mellifera); test: Inhibition against bee secretory PLA2 enzyme when pre-incubated for 5 minutes; procedure, shortened: as §2

| SMILES | inhibition [1] | inhibition [2] | inhibition [3] | inhibition [4] | inhibition [7] | inhibition [8] | inhibition [9] | inhibition [10] | inhibition [11] | inhibition [12] | inhibition [13] | other results |
| --- | --- | --- | --- | --- | --- | --- | --- | --- | --- | --- | --- | --- |
| C/C=C/CC1=CCC(C2=CC(=O)OC2O)OC1 (stereo unspecified) | 40.1% | 7.1% | 17.6% | 24.8% |  |  |  |  |  |  |  |  |
| C=C1CCC[C@H]2[C@](C)(CCC3=CCC(C4=CC(=O)OC4O)OC3)[C@H](C)CC[C@]12C (stereo partly specified) |  |  |  |  | 95.4% | 95.4% | 81.9% | 98.4% | 100% | 99.3% | 93.7% | inhibition [5]: 89.4%; inhibition [6]: 85.8% |
| CC1=CCC(C2=CC(=O)OC2O)OC1O (stereo unspecified) | 14.9% | 3% | 6.8% | 3.2% |  |  |  |  |  |  |  |  |
| O=C1C=C(C2CC=C(Cc3ccccc3)CO2)C(O)O1 (stereo unspecified) | 30.3% | 7.6% | 17.4% | 15.5% |  |  |  |  |  |  |  |  |
| O=C1C=C(C2CC=C(Cc3ccccc3)C(O)O2)C(O)O1 (stereo unspecified) | 16.1% | 7.1% | 16.1% | 11.9% |  |  |  |  |  |  |  |  |
| O=C1C=C(C2CC=CC(O)O2)C(O)O1 (stereo unspecified) | 0.7% | 5.2% | 1% | 18.9% |  |  |  |  |  |  |  |  |
| O=C1C=C(C2CC=CCO2)C(O)O1 (stereo unspecified) | 9.3% | 10.1% | 0.2% | 42.3% |  |  |  |  |  |  |  |  |
| CC(C)=CCC/C(C)=C/CC/C(C)=C/CC1=CCC(C2=CC(=O)OC2O)OC1 (stereo unspecified) | 71.8% |  | 30% | 63.1% | 58.5% | 58.7% | 50.1% | 65.3% | 99.7% | 65.1% | 87.1% | inhibition [5]: 51.1%; inhibition [6]: 85.6%; IC50 [14]: 4200 nM; IC50 (Phospholipase A2): 1700 nM |
| C/C=C/CC1=CCC(C2=CC(=O)OC2O)OC1O (stereo unspecified) | 24.8% | 1.8% | 15.1% | 21.2% |  |  |  |  |  |  |  |  |
| CC1=C(CC/C(C)=C/CCC2=CC[C@H](C3=CC(=O)O[C@H]3O)O[C@H]2O)C(C)(C)CCC1 | 62.5% |  | 32.3% | 93.2% | 42.4% | 44.2% | 21% | 47.3% | 91.1% | 43.1% | 63.3% | inhibition [5]: 28%; inhibition [6]: 49.5% |
| CC(C)=CCC/C(C)=C/CC/C(C)=C/CC1=CCC(C2=CC(=O)OC2O)OC1O (stereo unspecified) | 84.2% | 33.6% | 39.8% | 74.6% | 80.8% | 80.9% | 39.1% | 75.2% | 95.1% | 71.5% | 70.3% | inhibition in vivo at 10 mg/kg (Mus musculus [15]): 43.2%; inhibition in vivo at 10 mg/kg (Mus musculus [16]): 42.9%; inhibition [17]: 56.9%; IC50 [14]: 900 nM; IC50 (Phospholipase A2): 500 nM; inhibition [18]: 48.4% |
| COc1ccc2c(c1)c(CC(=O)O)c(C)n2C(=O)c1ccc(Cl)cc1 [INDOMETHACIN] |  |  |  |  |  |  |  |  |  |  |  | inhibition in vivo at 10 mg/kg (Mus musculus [15]): 42.3%; inhibition in vivo at 10 mg/kg (Mus musculus [16]): 40% |
| CC1=CCC(C2=CC(=O)OC2O)OC1 (stereo unspecified) | 8% | 1.4% | 5.6% | 0.1% |  |  |  |  |  |  |  |  |
